Screening results: PubChem, Sanford-Burnham Center for Chemical Genomics
Most compounds without a hit are left out; they make up all but 1.8% or so of the library.
697 NFkB inh = lowers PMA/ionomycin-induced NF-kB signal in 697 B cells; 697 B-cell NF-kB luciferase reporter, 16 h; inhibition, % at 4 µM; hit rate 0.33% among 330,000; in the data active = inhibition above about 35%
CRFBP-R2 block = blocks CRF-induced signaling of the CRF-BP/CRF-R2 complex. HEK293 CRF-R2/CRF-BP, CRF-induced calcium fluorescence. inhibition, % at 11.8 µM. hit rate 0.59% among 350,000. AID 588475;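 active = inhibition of the ligand-induced calcium signal above about 50% at the single tested concentration, limit read from the data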
Jurkat NFkB inh = inhibitors of the PMA/ionomycin-induced NF-kB reporter in Jurkat cells; PMA/ionomycin-induced NF-kB luciferase reporter, luminescence; inhibition, % at 4 µM; hit rate 0.53% among 330,000; AID 435003; in the data active = inhibition above about 50%
XBP1 UPR activ = adaptive UPR (XBP1) activation; CHO-XBP1 luciferase reporter, IRE1-XBP1 UPR activation, luminescence; percent of tunicamycin response, DMSO as zero; activation, % at 20 µM; hit rate 0.33% among 330,000; AID 463104;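 active = versus positive control, 20 µM dose yields 30% or more activation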;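 note: 100% = tunicamycin at 10 µg/mL and 0% = DMSO only wells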
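Material: CHO cell line with stable XBP1 luciferase reporter; buffer or medium: F12 medium containing 10% fetal bovine serum; compound: single point, 20 µM final compound, 1% DMSO; incubation: 6 h treatment, 37 °C; measured by: glow luminescence from Steady-Glo reagent; evaluation: activation, % of tunicamycin; control set: tunicamycin high, DMSO low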
UPR CHOP act = activators of apoptotic arm of unfolded protein response (CHOP). activation, % at 10 µM. CHO-CHOP luciferase reporter, UPR activation, luminescence; percent of tunicamycin response over DMSO baseline. hit rate 0.34% among 330,000;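 active = at 10 µM dose, activation of 40% or more, normalized to positive control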;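 note: 100% = tunicamycin at 10 µg/mL and 0% = DMSO alone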
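System: CHO-CHOP luciferase reporter cell line; amount: 500 cells/well; buffer or medium: F12 medium containing 10% fetal bovine serum; incubation: 6 h compound exposure at 37 °C after overnight seeding; measured by: luciferase luminescence after 10 min with Steady-Glo reagent; evaluation: % reporter activation, DMSO baseline versus tunicamycin full activation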
CHOP UPR conf = apoptotic UPR (CHOP) activation, confirmed | shares compounds with UPR CHOP act | CHO-CHOP cells, CHOP-luciferase reporter luminescence; percent of tunicamycin response, DMSO as zero | activation, % at 10 µM | hit rate 64% among 1,000; in the data active = activation above about 33%;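 note: 0% = DMSO wells and 100% = tunicamycin 10 µg/mL wells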
* marks the source's active call; other numbers are inactive results; x = not tested or not shown.

SMILES | 697 NFkB inh | CRFBP-R2 block | Jurkat NFkB inh | XBP1 UPR activ | UPR CHOP act | CHOP UPR conf
NC(=O)c1cccc(NC(=O)CCCCC(=O)Nc2cccc(C(N)=O)c2)c1 | 13 | 5 | -11 | 0 | 41* | 1
Nc1ncnc2c1ncn2C1C=C(CO)C(O)C1O (centres undefined) | x | -11 | x | x | x | x
CCC(=O)Nc1ccc(C(=O)COC(=O)Cc2ccsc2)cc1 | -1 | -2 | 4 | 2 | 2 | x
Cc1nc2cc3c(=O)n(C)cnc3cc2n1Cc1ccccc1 | x | -2 | x | x | x | x
O=C(CCC(=O)Nc1ccc(Cl)cc1Cl)N/N=C/c1ccc([N+](=O)[O-])o1 | 4 | -51 | 13 | 8 | 193* | 107*
CC(C)(C)N1CSC(=S)N(Cc2ccccc2)C1 | 2 | -20 | -9 | -1 | 86* | 82*
O=C(NCCc1ccccc1)c1cc([N+](=O)[O-])ccc1N1CCOCC1 | 10 | 13 | 8 | -2 | -1 | x
COc1cccc(-c2nc(CS(=O)CC(=O)NCc3ccccc3)c(C)o2)c1 (centres undefined) | -9 | 18 | -11 | -2 | 69* | 0
C/C(=N\NC(=O)COc1ccccc1-c1ccccc1)c1ccccn1 | -13 | -4 | 38 | 1 | 105* | 205*
CCCCN(C(=O)c1c(C)noc1C)c1c(N)n(CCC)c(=O)[nH]c1=O | 3 | 4 | -3 | 0 | 3 | x
CC(=O)N(C)Cc1ccc(C(=O)CCl)cc1 | 19 | -1 | 0 | -8 | 94* | 2
COc1ccc(N(Cc2ccccc2)C(=O)CSc2nnc(Cn3nnc4ccccc43)o2)cc1 | 4 | 9 | 14 | -3 | -2 | x
Cc1ccc(NC2CCCN(C(=O)c3cn(C)c4ccccc34)C2)cc1C (centres undefined) | -8 | -14 | 8 | -4 | 1 | x
O=C(Nc1ccc(-c2nc3ncccc3o2)cc1)c1ccc([N+](=O)[O-])o1 | -45 | -55 | 40 | 18 | 313* | 135*
COc1cc(CNc2ccc3[nH]c(=O)[nH]c3c2)cc(Br)c1OCc1ccccc1F | 5 | 7 | 14 | 2 | 83* | 46*
CC12CCC(C(=O)Nc3cccc(NC(=O)C45CCC(C)(C(=O)O4)C5(C)C)n3)(OC1=O)C2(C)C | 18 | -4 | -10 | 0 | -1 | x
O=C(Nc1ccc2oc(-c3ccncc3)nc2c1)c1ccc([N+](=O)[O-])o1 | -3 | 5 | 44 | 15 | 162* | 46*
COc1ccc(NC(=O)CSc2nnc(-c3cccnc3)o2)c(OC)c1 | 7 | -2 | -2 | 0 | 0 | x
CCOc1ccc(N/C=C/C(=O)c2ccc(OC)cc2)c([N+](=O)[O-])c1 | -80 | -14 | -69 | 5 | 4 | x
Clc1nc2c(-c3ccccc3)nnn2c2ccccc12 | -1 | 1 | -11 | 0 | 60* | 32
O=C(Nc1ccc2oc(-c3ccc4ccccc4c3)nc2c1)c1ccc2c(c1)OCCO2 | -187 | 14 | -51 | 200* | 40* | 105*
CCOc1cc(N2CCOCC2)c(OCC)cc1NC(=O)c1cc(S(=O)(=O)N2CCOCC2)ccc1C | -4 | -1 | 5 | -3 | -1 | x
O=C(Nc1cccc(S(=O)(=O)N2CCCCC2)c1)c1ccc([N+](=O)[O-])o1 | 21 | 41 | 15 | 2 | 55* | 39*
COc1cc(/C=N/NC(N)=S)cc(Br)c1OCc1ccccc1F | 27 | -10 | 5 | 26 | 52* | 12
C=CCn1c(COc2ccccc2)nnc1SCC(=O)N/N=C/c1ccc(C)cc1 | 1 | 8 | 10 | 3 | 5 | x
SMILES | 697 NFkB inh | CRFBP-R2 block | Jurkat NFkB inh | XBP1 UPR activ | UPR CHOP act | CHOP UPR conf
O=C1COc2ccc(C(=O)CCl)cc2N1 | 10 | 2 | 2 | -6 | 148* | -7
COC(=O)c1ccc(NC(=O)c2nc(S(=O)(=O)Cc3cccc(C)c3)ncc2Cl)cc1 | -76 | 52* | 6 | -11 | 95* | 27
Cc1ccnc(Sc2ccc([N+](=O)[O-])cn2)n1 | -39 | 7 | -32 | 0 | -1 | x
CCNc1ccccc1CP(=O)(c1ccccc1)c1ccccc1O (centres undefined) | 0 | -2 | 3 | -1 | 186* | 37*
C=CCN=c1scc(-c2ccco2)n1/N=C/c1ccc(O)c(O)c1O | -88 | 1 | -37 | 3 | 161* | 64*
C=C(C)C(O)CC/C(C)=C/Cc1c(O)ccc(C(=O)/C=C/c2ccc(O)cc2)c1O (centres undefined) | -24 | -11 | 15 | -8 | -4 | x
CC1=CC(=O)C(C(C)C)=C/C1=N/OC(=O)c1cccc([N+](=O)[O-])c1 | -1 | 18 | -2 | -7 | 73* | 48*
Cc1ccc(NC(=O)c2ccc([N+](=O)[O-])o2)cc1S(=O)(=O)N1CCOCC1 | -3 | -16 | 9 | 0 | 82* | 40*
CCCn1c(N)c(N(CCOC)C(=O)c2cc3ccccc3cc2OC)c(=O)[nH]c1=O | 16 | -2 | -6 | 0 | 1 | x
Cc1ccc(C(=O)NC(C#N)=C(Cl)Cl)cc1 | -20 | 2 | 32 | -5 | 136* | 45*
O=C(c1ccc(Br)s1)N1CCN(c2ccccn2)CC1 | 3 | -11 | -12 | 2 | 1 | x
Cc1ccccc1S(=O)(=O)NC1OC(=O)C(Cl)=C1Cl (centres undefined) | -4 | -16 | 8 | 2 | 47* | 40*
COc1cccc(-c2nc(-c3ccccn3)no2)c1 | -41 | -12 | 20 | -5 | -9 | x
O=[N+]([O-])c1ccc(Sc2cccc3cccnc23)c([N+](=O)[O-])c1 | 1 | -11 | 39 | -2 | 256* | 158*
COc1ccc(NCc2nnc(SCC(=O)c3ccc(C)cc3)o2)cc1 | -11 | -2 | 2 | 2 | 1 | x
CCn1c(CSc2nc3ccccc3s2)nnc1SCC(=O)c1ccc(O)c(O)c1 | -18 | 6 | 22 | 12 | 47* | 0
Cc1ccc(C(=O)NCC(=O)OCC(=O)c2c(N)n(C)c(=O)n(C)c2=O)cc1C | -4 | -8 | -2 | 2 | 0 | x
COc1ccn(C2CCCCO2)c(=O)n1 (centres undefined) | x | -3 | x | x | x | x
CCOc1ccc(C(=O)N2CCN(Cc3ccccc3)CC2)cc1OCC | -15 | 9 | 0 | -2 | 2 | x
Cc1ccc(NC(=O)c2nc(S(=O)(=O)Cc3ccccc3C)ncc2Cl)cc1C | -93 | 23 | 21 | -10 | 237* | 170*
CCOc1cc(/C=C2/C(=O)ON=C2C)ccc1OCc1ccccc1F | 6 | -73 | -4 | 16 | 112* | 68*
NC(=S)N/N=C1\c2ccccc2-c2c(C(=O)O)cccc21 | -6 | 2 | -6 | -3 | -1 | x
